# Screening results as filed in PubChem BioAssay.
# Sampled rows, rich in hits. Any-hit rate of the full collection: about 4.9%.
# HSF-1 act: increases HSF-1 driven luciferase reporter signal; 1.7% of 300,000 active; activation, % at 9 µM; NIH3T3-HGL HSF-1 luciferase reporter, MG132, 8 h; 100% = twice DMSO control signal;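 active = mean replicate activation of at least 50% with a set share of replicates each reaching 50%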;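 note: 0% = median of the neutral control wells and 100% = twice that signal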
# PHOSPHO1 block: blocks human PHOSPHO1 phosphatase activity; Q8TCT1; recombinant PHOSPHO1, absorbance phosphatase assay; inhibition, % at 13.3 µM; 1.1% of 290,000 active; in the data active = inhibition above about 60%
# CHT PAM: human CHT allosteric activation; B-score at 10 µM; CHT-expressing cells, membrane potential dye, choline EC20; hits give high values; LV-AA mutant CHT in HEK293 cells; 0.49% of 310,000 active; AID 488977; Q9GZV3;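 active = initial fluorescence not abnormally high and integrated response B-score, plate-corrected, over 3 SD above library mean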
# Target sequence (Q9GZV3 whole entry, looked up): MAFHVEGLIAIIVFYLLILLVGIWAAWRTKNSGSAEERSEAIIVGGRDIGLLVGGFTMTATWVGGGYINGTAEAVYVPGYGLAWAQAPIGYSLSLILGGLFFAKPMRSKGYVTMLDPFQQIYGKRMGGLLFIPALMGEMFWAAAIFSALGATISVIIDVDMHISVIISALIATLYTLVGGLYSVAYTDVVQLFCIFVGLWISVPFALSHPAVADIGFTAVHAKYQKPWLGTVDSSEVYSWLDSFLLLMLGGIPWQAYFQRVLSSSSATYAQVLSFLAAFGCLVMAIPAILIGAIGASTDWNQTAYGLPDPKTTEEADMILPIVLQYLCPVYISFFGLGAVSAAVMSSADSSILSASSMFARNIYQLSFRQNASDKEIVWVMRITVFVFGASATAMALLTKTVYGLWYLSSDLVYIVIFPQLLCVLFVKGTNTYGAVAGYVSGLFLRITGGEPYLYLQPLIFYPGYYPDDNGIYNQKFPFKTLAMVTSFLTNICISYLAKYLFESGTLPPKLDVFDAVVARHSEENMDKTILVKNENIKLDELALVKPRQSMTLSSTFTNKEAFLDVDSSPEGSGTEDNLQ
# HSF1 inhib: HSF1 inhibition. 0.77% of 300,000 active. activity change, negative = inhibition, % at 7.5 µM (by protocol). NIH3T3-HGL HSE-luciferase, MG132-induced, luminescence 8 h; hits give low values. AID 2098;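 active = more than half of replicate wells show activity change below -50%, luminescence cut by over half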;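 note: luciferase reports HSF-1 transcriptional activity via heat shock element; 0% = median of DMSO wells and -100% = zero luminescence signal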
# Lipid droplet: hepatic lipid droplet formation modulation | AML12 mouse hepatocytes, oleate lipid droplets, BODIPY imaging | 0.4% of 240,000 active | inhibition, % at 6.5 µM | AID 1656;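 active = lipid droplet intensity inhibited by at least 50%, with more than 500 cells counted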
#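 Assay system: AML12 mouse liver cells | Compound: 6.5 µM single-point dosing | Schedule: Overnight exposure | Technique: Fluorescence imaging, 20x objective, two fields per well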
# CHT block: inhibits the human high affinity choline transporter | 0.86% of 310,000 active | B-score at 10 µM | Q9GZV3 | AID 488975 | CHT-expressing cells, membrane potential dye, choline response; hits give low values;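 active = B-score over 3 SD under the library average, and starting fluorescence ratio not unusually high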;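 note: choline stimulus applied at its EC90 after an EC20 pre-addition; B-score computed on integrated fluorescence ratio after choline addition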
# Starred values were filed as active, the others as inactive; i = inactive; / = not tested or not shown.
SMILES,HSF-1 act,PHOSPHO1 block,CHT PAM,HSF1 inhib,Lipid droplet,CHT block
O=C(O)c1ccc(N/N=C/c2ccc(OC(=O)c3ccccc3Cl)cc2)cc1,-56.5,33.8,i,-55.1*,1.9,i
Cc1ccc(S(=O)(=O)N2CCN=C2SC(C)c2ccccc2)cc1 (configuration not stated),0.7,37.0,i,2.2,-3.6,i
Cc1ccc(/C=C/c2nnc(-c3ccccc3)o2)cc1,54.6*,49.6,i,19.4,/,i
CCc1nn(C)c(-c2n[nH]c(=S)n2N)c1Cl,15.8,62.0*,i,-3.1,/,i
Cc1ccc(C2C3=C(CCCC3=O)Nc3[nH]c(=S)[nH]c(=O)c32)cc1 (configuration not stated),-9.1,102.5*,i,0.4,/,i
O=C1NC(=S)S/C1=C/c1ccc(N2CCOCC2)o1,1.5,85.8*,i,6.7,6.2,i
O=C(CSc1n[nH]c(-c2ccccc2)n1)Nc1ccccc1O,64.9*,37.7,i,36.7,-4.0,i
COc1ccc(CN2CCN(Cc3c[nH]c4ccccc34)CC2)cc1,34.8,37.3,i,-3.4,-6.9,i
COc1cccc(N2CCN(S(=O)(=O)c3c(C)[nH]c(C)c3C(=O)N3CCCC3)CC2)c1,4.4,26.3,i,-5.7,-18.4,i
O=C(Nc1nc(-c2ccccn2)cs1)c1ncc(Cl)c(Cl)c1Cl,-24.5,33.0,i,-9.0,/,i
CC(=O)c1csc(COc2ccc(Cl)cc2)n1,61.2*,16.2,i,24.3,3.7,i
Cc1ccc(N(Cc2cc(=O)[nH]c3ccccc23)C(=O)C(C)C)cc1,1.3,24.0,i,1.5,-4.5,i
CC(NC(=S)NC(=O)c1ccccc1Br)c1ccccc1 (configuration not stated),1.0,-35.5,i,-2.2,-16.6,i
CC(SC1=NCCN1S(=O)(=O)c1ccccc1)c1ccccc1 (configuration not stated),3.0,61.0*,i,0.0,-17.6,i
NS(=O)(=O)c1ccc(NS(=O)(=O)c2ccc(NC(=S)Nc3ccccc3)cc2)cc1,53.8*,14.9,i,30.1,-5.5,i
CC(C)c1ccc(N2C(=NC(=O)C3CCCO3)SC3CS(=O)(=O)CC32)cc1 (configuration not stated),-47.6,58.3,i,-28.8,-0.8,i
Cn1c(=O)[nH]c(=O)c2c1nc(SCC(=O)O)n2CCc1ccccc1,13.4,91.4*,i,0.2,/,i
Cc1nn(C)c(C)c1CNC(=O)Nc1ccc(Cl)cc1,19.9,-3.7,i,11.4,-10.8,i
CC(C(=O)Nc1nc2ccccc2s1)n1cc([N+](=O)[O-])cn1 (configuration not stated),9.3,6.7,i,-0.4,-1.6,i
N/C(=N\OC(=O)c1ccc(Cl)cc1Cl)c1ccc(Cl)cc1,-72.8,1.6,i,-71.7*,/,i
C/C(=N\n1c(C)nc2ccccc2c1=O)c1ccc(N)cc1,26.6,/,i,10.0,/,i
CCOC(=O)c1cnc2c(-c3ccccc3)cnn2c1N,52.7*,11.4,i,30.5,/,i
Cc1ccc(-c2nc3cnccn3c2Nc2c(C)cccc2C)o1,-85.3,19.5,i,-81.9*,/,i
CCOc1ccc(/C=N/N2C(=O)C(CC(=O)Nc3ccc(F)cc3F)SC2=NC)cc1OC (configuration not stated),59.5*,7.1,i,22.4,/,i
COC(=O)C1=C(C)N(Cc2ccco2)C(=O)C1,-68.9,5.0,i,-59.5*,-2.2,i
SMILES,HSF-1 act,PHOSPHO1 block,CHT PAM,HSF1 inhib,Lipid droplet,CHT block
CCCCCN(C(=O)CCC(=O)OCc1cc(C(C)=O)ccc1OC)c1c(N)n(CCCC)c(=O)[nH]c1=O,5.8,/,i,2.2,/,i
Cc1c(OC(C)C(=O)NCC(O)c2ccccc2)ccc2c3c(c(=O)oc12)CCCC3 (configuration not stated),-4.0,-67.1,i,4.5,-6.6,i
COc1ccc(-n2c(N)c(C(=O)NCC3CCCO3)sc2=S)cc1 (configuration not stated),15.8,39.0,i,-2.4,2.9,i
O=C(NCCC1=CCCCC1)c1ccc(Cl)cc1,59.0*,11.7,i,37.2,-3.8,i
Cc1ccc(-n2c(SCc3cc(=O)n4ccsc4n3)nnc2-c2cccnc2)c(C)c1,-16.8,61.1*,i,0.7,/,i
Cc1cc(NS(=O)(=O)c2ccc(NC(=O)C(C)Oc3ccccc3Cl)cc2)no1 (configuration not stated),-0.7,/,i,-5.7,/,i
CCN=C(NC#N)SCc1c(F)cccc1Cl,6.5,-2.7,i,-3.5,-2.4,i
Cc1cc(C(=O)COC(=O)c2ccc(O)cc2)c(C)n1CC1CCCO1 (configuration not stated),-20.8,-15.7,i,-11.0,-30.8,i
CC(=O)Nc1nnc(SCc2ccc(F)cc2)s1,18.8,57.0,i,22.8,/,i
COc1ccc(-n2nnnc2S(=O)(=O)Cc2ccc(C(=O)O)cc2)cc1,94.5*,3.5,i,90.4,-5.4,i
COCCn1c(SC(C(=O)Nc2cc(C)ccc2OC)c2ccccc2)nnc1-c1ccc(Cl)cc1 (configuration not stated),6.1,62.7*,i,3.1,31.4,i
CC(=O)Nc1ccc2c(CSc3nnc(-c4cccnc4)n3-c3ccc(C)cc3C)cc(=O)oc2c1,11.9,-29.8,i,-2.6,-24.1,i
Cn1c(=O)c2c(nc(SCCN3CCOCC3)n2Cc2cccc3ccccc23)n(C)c1=O,14.2,11.4,i,-0.6,/,i
C=CC[n+]1cccc(-c2cc3ccc(C)cc3[nH]2)c1,0.1,28.0,i,3.7,-20.3,i
CCn1c(SCC(=O)N2CCOCC2)nc2oc3c(Cl)cc(Cl)cc3c(=O)c2c1=O,121.2*,7.1,i,66.4,/,i
CCN(CC)CCNC(=O)NC(=O)c1ccc(Cl)cc1,-12.7,-0.3,i,-0.1,-2.9,i
COc1ccccc1Oc1cc(C#N)c(C#N)cc1-n1nnc2ccccc21,78.7*,15.9,i,45.9,/,i
Cc1cc2oc(=O)cc(CN3CCCCC3)c2cc1O,21.1,60.8*,i,0.6,5.4,i
Nc1ccc(S(=O)(=O)N2CCC(Cc3ccccc3)CC2)cc1,-63.9,22.7,i,-54.5*,/,i
COc1ccc(Br)cc1CN1CCN(Cc2c[nH]c3ccccc23)CC1,55.0*,/,i,9.7,47.2,i
COCc1nnc(N)s1,-28.0,5.8,i,-6.7,-9.4,i
CCOc1ccccc1NC(=O)C1CCN(S(=O)(=O)c2ccc(OC)c(OC)c2)CC1,10.8,14.5,i,-3.8,/,i
O=C(NC1CCN(C(=S)NCc2ccco2)CC1)C1CCCCC1,15.9,-2.2,i,19.9,-11.9,i
CCCc1nn2c(=O)cc(CSCC(=O)Nc3ccccc3OC)nc2s1,5.9,38.0,i,-4.5,-25.0,i
